Data from ChEMBL document CHEMBL4622985, “Design, Synthesis, and Pharmacological Characterization of Heterobivalent Ligands for the Putative 5-HT2A/mGlu2 Receptor Complex” (J Med Chem, 2020).

Legend:
[1] = target: T1, Metabotropic glutamate receptor 2 (Homo sapiens, UniProt Q14416); experiment: Agonist activity at human mGlu2 receptor expressed in HEK293 cells co-expressing Gqo5 assessed as increase in intracellular Ca2+ mobilization incubated for 1 hr by Fluo-4 dye based fluorescence assay; type: functional, cell-based
[2] = target: T1, Metabotropic glutamate receptor 2; experiment: Positive modulator activity at human mGlu2 receptor expressed in HEK293 cells co-expressing Gqo5 assessed as increase in intracellular Ca2+ mobilization incubated for 1 hr in presence of EC20 glutamate by Fluo-4 dye based fluorescence assay; type: functional, cell-based
[3] = target: T2, 5-hydroxytryptamine receptor 2A (Homo sapiens, UniProt P28223); experiment: Antagonist activity at human 5HT2A receptor expressed in HEK293 cells assessed as inhibition of 5HT-induced intracellular Ca2+ mobilization incubated for 1 hr by Fluo-4 dye based fluorescence assay; type: functional, cell-based
[4] = target: T3, 5-hydroxytryptamine receptor 2A/Metabotropic glutamate receptor 2 (Homo sapiens, UniProt P28223+Q14416); experiment: Agonist activity at human 5HT2A/mGlu2 receptor expressed in HEK293 cells co-expressing Gqo5 assessed as increase in intracellular Ca2+ mobilization incubated for 1 hr by Fluo-4 dye based fluorescence assay; type: functional, cell-based
[5] = target: T3, 5-hydroxytryptamine receptor 2A/Metabotropic glutamate receptor 2; experiment: Positive modulator activity at human 5HT2A/mGlu2 receptor expressed in HEK293 cells co-expressing Gqo5 assessed as increase in intracellular Ca2+ mobilization incubated for 1 hr by Fluo-4 dye based fluorescence assay 5HT2A_HUMAN/GRM2_HUMAN P28223/Q14416; type: functional, cell-based
[6] = target: T3, 5-hydroxytryptamine receptor 2A/Metabotropic glutamate receptor 2; experiment: Antagonist activity at human 5HT2A/mGlu2 receptor expressed in HEK293 cells assessed as inhibition of 5HT-induced intracellular Ca2+ mobilization incubated for 1 hr by Fluo-4 dye based fluorescence assay 5HT2A_HUMAN/GRM2_HUMAN P28223/Q14416; type: functional, cell-based
[7] = target: T3, 5-hydroxytryptamine receptor 2A/Metabotropic glutamate receptor 2; experiment: Antagonist activity at human 5HT2A/mGlu2 receptor expressed in HEK293 cells co-expressing Gqo5 assessed as inhibition of glutamate-induced intracellular Ca2+ mobilization incubated for 1 hr by Fluo-4 dye based fluorescence assay 5HT2A_HUMAN/GRM2_HUMAN P28223/Q14416; type: functional, cell-based
[8] = target: T3, 5-hydroxytryptamine receptor 2A/Metabotropic glutamate receptor 2; experiment: Antagonist activity at human 5HT2A/mGlu2 receptor expressed in HEK293 cells co-expressing Gqo5 assessed as inhibition of 5HT-induced intracellular Ca2+ mobilization incubated for 1 hr by Fluo-4 dye based fluorescence assay 5HT2A_HUMAN/GRM2_HUMAN P28223/Q14416; type: functional, cell-based
[9] = target: T2, 5-hydroxytryptamine receptor 2A; experiment: Displacement of [3H]-ketanserin from human HT2A receptor expressed in HEK293 cell membranes incubated for 2 hrs by scintillation counting method
In short: (§1)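 Membranes from stable HEK293 lines were homogenized and centrifuged twice at 50.000g, 4 °C, then resuspended in 50 mM Tris-HCl, 10 mM MgCl2, 0.1 mM EDTA, pH 7.4. Competition used fixed [3H]ketanserin ~1.5 nM (1.3−1.8 nM) against varied test compound, with bound/free kept <10%. Incubation ran 2 h at rt with shaking, followed by GF/C filtration. Ki was obtained by Cheng−Prusoff using saturation KD. Three independent experiments, each in duplicate.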

[10] = target: T3, 5-hydroxytryptamine receptor 2A/Metabotropic glutamate receptor 2; experiment: Displacement of [3H]-ketanserin from human 5HT2A/mGlu2 receptor expressed in HEK293 cell membranes incubated for 2 hrs by scintillation counting method; in short: as §1
[11] = target: T3, 5-hydroxytryptamine receptor 2A/Metabotropic glutamate receptor 2; experiment: Displacement of [3H]-ketanserin from human 5HT2A/mGlu2 receptor expressed in HEK293 cell co-expressing Gqo5 membranes incubated for 2 hrs by scintillation counting method; type: cell-based; in short: as §1

T1 sequence (Q14416 whole entry): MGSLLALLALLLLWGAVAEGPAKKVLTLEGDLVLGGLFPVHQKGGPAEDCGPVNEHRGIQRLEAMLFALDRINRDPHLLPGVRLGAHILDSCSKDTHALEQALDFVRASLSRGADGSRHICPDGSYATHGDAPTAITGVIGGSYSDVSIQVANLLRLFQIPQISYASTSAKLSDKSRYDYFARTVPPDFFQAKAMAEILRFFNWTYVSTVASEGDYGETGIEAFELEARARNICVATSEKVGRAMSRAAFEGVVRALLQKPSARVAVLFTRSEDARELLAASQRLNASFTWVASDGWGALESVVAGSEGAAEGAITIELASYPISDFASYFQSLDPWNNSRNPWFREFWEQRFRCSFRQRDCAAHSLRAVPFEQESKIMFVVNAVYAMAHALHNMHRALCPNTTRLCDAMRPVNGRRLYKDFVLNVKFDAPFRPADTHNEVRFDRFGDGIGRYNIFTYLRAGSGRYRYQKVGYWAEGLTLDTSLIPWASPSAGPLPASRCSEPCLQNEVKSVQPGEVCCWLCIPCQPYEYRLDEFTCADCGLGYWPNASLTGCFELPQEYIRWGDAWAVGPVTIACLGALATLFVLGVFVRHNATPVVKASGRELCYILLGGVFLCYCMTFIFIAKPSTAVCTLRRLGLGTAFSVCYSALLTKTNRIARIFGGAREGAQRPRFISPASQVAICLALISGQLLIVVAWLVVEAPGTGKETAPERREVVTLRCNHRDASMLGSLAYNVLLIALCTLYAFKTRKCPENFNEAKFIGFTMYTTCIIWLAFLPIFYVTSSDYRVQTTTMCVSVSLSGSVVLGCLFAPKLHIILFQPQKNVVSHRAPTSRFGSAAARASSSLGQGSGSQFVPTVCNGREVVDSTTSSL
T3 sequence (P28223 whole entry): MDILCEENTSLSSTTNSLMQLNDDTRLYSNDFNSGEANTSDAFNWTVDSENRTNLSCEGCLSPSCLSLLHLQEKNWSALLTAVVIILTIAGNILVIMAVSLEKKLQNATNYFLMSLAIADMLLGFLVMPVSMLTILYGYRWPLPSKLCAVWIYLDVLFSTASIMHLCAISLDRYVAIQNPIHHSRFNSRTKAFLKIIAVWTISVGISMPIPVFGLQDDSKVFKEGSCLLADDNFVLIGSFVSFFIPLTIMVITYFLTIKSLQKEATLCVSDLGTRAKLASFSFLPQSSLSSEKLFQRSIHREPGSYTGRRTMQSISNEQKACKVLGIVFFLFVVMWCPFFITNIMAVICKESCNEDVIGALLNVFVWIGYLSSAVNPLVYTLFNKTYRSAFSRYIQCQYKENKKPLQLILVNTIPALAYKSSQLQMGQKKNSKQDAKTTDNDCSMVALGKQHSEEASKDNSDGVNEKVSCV
T3 sequence (Q14416 whole entry): as the sequence (Q14416 whole entry) above
T2 sequence (P28223 whole entry): as the sequence (P28223 whole entry) above

SMILES	EC50 ([1]; read-out: EC50) [nM]	EC50 ([1]; read-out: pEC50 (converted)) [nM]	EC50 ([2]; read-out: EC50) [nM]	IC50 ([3]; read-out: IC50) [nM]	EC50 ([4]; read-out: EC50) [nM]	EC50 [5] [nM]	IC50 ([6]; read-out: IC50) [nM]	IC50 [7] [nM]	IC50 [8] [nM]	Ki ([9]; read-out: Ki) [nM]	Ki ([10]; read-out: Ki) [nM]	Ki ([11]; read-out: Ki) [nM]	EC50 ([2]; read-out: pEC50 (converted)) [nM]	EC50 ([4]; read-out: pEC50 (converted)) [nM]	IC50 ([3]; read-out: pIC50 (converted)) [nM]	IC50 ([6]; read-out: pIC50 (converted)) [nM]	Ki ([10]; read-out: pKi (converted)) [nM]	Ki ([9]; read-out: pKi (converted)) [nM]	Ki ([11]; read-out: pKi (converted)) [nM]
COc1c(OCCOCCOCCOCCOCCOc2ccc(C3CCN(c4ccn5c(CC6CC6)nnc5c4Cl)CC3)cc2)cccc1C(=O)C1CCN(CCc2ccc(F)cc2)CC1	1600		510	450	10000 to 50000		1000	1900	2400	130	180	320							
COc1c(OCCOCCOCCOCCOCCOCCOCCOCCOCCOCCOCCOCCOc2ccc(C3CCN(c4ccn5c(CC6CC6)nnc5c4Cl)CC3)cc2)cccc1C(=O)C1CCN(CCc2ccc(F)cc2)CC1	2500		480	520	10000 to 50000		1600	700	380	200	170	170							
COCCOc1cccc(C(=O)C2CCN(CCc3ccc(F)cc3)CC2)c1OC	> 50000	> 50100	> 50000	9.3	> 50000		16	29	23	3	6.5	13	> 50100	> 50100					
COc1cccc(C(=O)C2CCN(CCc3ccc(F)cc3)CC2)c1OC	> 50000	> 50100	> 50000	0.81	> 50000		6.2	24	5.4	0.52	3	8.7	> 50100	> 50100					
COc1c(OCCOCCOCCOCCOCCOCCOCCOCCOCCOCCOc2ccc(C3CCN(c4ccn5c(CC6CC6)nnc5c4Cl)CC3)cc2)cccc1C(=O)C1CCN(CCc2ccc(F)cc2)CC1	1200		320	300	10000 to 50000		300	1200	140	79	70	120				309	72.4		
COc1c(OCCOCCOCCOCCOCCOCCOCCOCCOc2ccc(C3CCN(c4ccn5c(CC6CC6)nnc5c4Cl)CC3)cc2)cccc1C(=O)C1CCN(CCc2ccc(F)cc2)CC1	1600		510	410	10000 to 50000		270	660	470	110	120	160						120	132
COc1c(O)cccc1C(=O)C1CCN(CCc2ccc(F)cc2)CC1	> 50000	> 50100	> 50000	11	> 50000		9.2	23	22				> 50100	> 50100					

The remaining molecules from weak to strong by EC50 ([1]; read-out: EC50), led by results:

EC50 ([1]; read-out: EC50) [nM]	EC50 ([1]; read-out: pEC50 (converted)) [nM]	EC50 ([2]; read-out: EC50) [nM]	IC50 ([3]; read-out: IC50) [nM]	EC50 ([4]; read-out: EC50) [nM]	EC50 [5] [nM]	IC50 ([6]; read-out: IC50) [nM]	IC50 [7] [nM]	IC50 [8] [nM]	Ki ([9]; read-out: Ki) [nM]	Ki ([10]; read-out: Ki) [nM]	Ki ([11]; read-out: Ki) [nM]	EC50 ([2]; read-out: pEC50 (converted)) [nM]	EC50 ([4]; read-out: pEC50 (converted)) [nM]	IC50 ([3]; read-out: pIC50 (converted)) [nM]	IC50 ([6]; read-out: pIC50 (converted)) [nM]	Ki ([10]; read-out: pKi (converted)) [nM]	Ki ([9]; read-out: pKi (converted)) [nM]	Ki ([11]; read-out: pKi (converted)) [nM]	SMILES
1200		530	270	10000 to 50000		510	890	420	100	120	190								COc1c(OCCOCCOCCOCCOCCOCCOc2ccc(C3CCN(c4ccn5c(CC6CC6)nnc5c4Cl)CC3)cc2)cccc1C(=O)C1CCN(CCc2ccc(F)cc2)CC1
900		320	1200	10000 to 50000		7900	5300	9900	360	840	1040								COc1c(OCCOCCOCCOc2ccc(C3CCN(c4ccn5c(CC6CC6)nnc5c4Cl)CC3)cc2)cccc1C(=O)C1CCN(CCc2ccc(F)cc2)CC1
550		330	280	10000 to 50000		1700	990	800	33	100	110			288	1550				COc1c(OCCOCCOCCOCCOc2ccc(C3CCN(c4ccn5c(CC6CC6)nnc5c4Cl)CC3)cc2)cccc1C(=O)C1CCN(CCc2ccc(F)cc2)CC1
37	35.5	5.2	1300	210	19	10000													COc1ccccc1C1CCN(c2ccn3c(CC4CC4)nnc3c2Cl)CC1
